Assay results taken from the EternaBench riboswitch data.

Test system: MS2 coat protein
Test: apparent Kd, MS2 coat protein; higher = weaker binding; RNA-MaP array; FMN 200 µM where present
Method in brief: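 Green signal was scaled to red-channel RNA signal and control-cluster median Fmax, and the apparent Kd was taken as the median of filtered per-cluster binding-curve fits. The binding series used SNAP-549-labelled MS2 coat protein from 0.7 or 1.5 nM, doubling to 3 µM, on designs transcribed by stalled E. coli RNA polymerase on Illumina sequencing-chip clusters. Each series ran without and then with constant ligand in 100 mM Tris-HCl pH 7.5, 80 mM KCl, 4 mM MgCl2, BSA, DTT, yeast tRNA and Tween-20.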

[1] = designed as: OFF switch for flavin mononucleotide, no ligand
[2] = ligand present: flavin mononucleotide, designed as: OFF switch for flavin mononucleotide
[3] = designed as: ON switch for flavin mononucleotide, no ligand
[4] = ligand present: flavin mononucleotide, designed as: ON switch for flavin mononucleotide

| Sequence | apparent Kd [1] | apparent Kd [2] | apparent Kd [3] | apparent Kd [4] |
| --- | --- | --- | --- | --- |
| GUCACUAGAGGAUAUACAAUGGUAUAUGAUCCUAGAGACAUACAUGAGGAUCACCCAUGUAGAAGGCUAGUAUU | 64.6 nM | 43.5 nM |  |  |
| CGCCUGCGUAGAAUUAGCAGCUGACAGGAUAUGACAUGAGGAUCACCCAUGUGAAUUAAGAAGAGUCAGAAGGGUCACGACGCG | 9.4 nM | 10.8 nM |  |  |
| CUCAUGUAAGGAUAUCAGUAGUAAAAAAAUAAAAUUACUACUGAGAAGGUACAUGAGGAUCACCCAUGUCCUUC | 96.1 nM | 56.2 nM |  |  |
| ACAUAAAUUCGAGGAUAUCGGUGAAAUAAUUUACGAGAAGGCGAUAAUAGUUAUAGACUUAUAGACAUGAGGAUCACCCAUGUA |  |  | 30.3 nM | 27.6 nM |
| AUCUCACAUGAGGAUCACCCAUGUUAGGAUAUUGUUUCUUGAUGAUUACAUCAAGCGAUAAGAAGGGACAGACU | 25.6 nM | 27.4 nM |  |  |
| GUCCGGCGUGUAGGAUAUGGAUCCGAUUAGGAUCCAGAAGGACAUGAGGAUCACCCAUGUACAUGUAAACAGUCAUCACCGGAG | 9.11 nM | 58.9 nM |  |  |
| GAGAAGGGAGGAUAUGCUGCUCGUCACUUGCGUGAUGAGUAGCAGAAGGCACAUGAGGAUCACCCAUGUAAAGG | 84.2 nM | 29.4 nM |  |  |
| GGAAAAUGAGGAUAUACAUGUUUGAUACCUCUACGCCCGCAACAUGAGGAUCACCCAUGUAGAAGGCAUGAAAA | 15.4 nM | 44.2 nM |  |  |
| AUACAUGAGGAUCACCCAUGUUACUGGGUCUAUAUAGAACGUAGAAGGAUGAUAUUAUAAAUAUCAUAGGAUAUACUAUAUUGU | 32.7 nM | 32 nM |  |  |
| AAGAAGUCAGGAUAUGCAUGGCGGGACUUGCGUCGUGGCGUGCAGAAGGGACAUGAGGAUCACCCAUGUGGAGC | 107 nM | 161 nM |  |  |
| UCACGAGACUAAGGAUAUGGAGUGUCAACAUAAAACAUGAGGAUCACCCAUGUAAAGAGUACGAUUCAGAAGGUAGAGACGUGA |  |  | 43 nM | 25.1 nM |
| GGUCGUCCCAUUAACAUGAGGAUCACCCAUGUCAAAAGACAUGAGGAUAUGGUACCUAAUUGGUACCAGAAGGCAUGGACGACC |  |  | 1210 nM | 115 nM |
| UUACCUUAUGAGAAGGCGGUCAUGAAACAUGAUCGAGGAUAUCAUGUAAACAUGAGGAUCACCCAUGUAUGGGUAUUAUGGUAU |  |  | 142 nM | 27.3 nM |
| UCACGGUAUGUAGGAUAUGCAUAGCAUUGCUAUGCAGAAGGACAUGAGGAUCACCCAUGUAUGUAUUCCAUACUAAUCCCGUGG | 5.57 nM | 5.66 nM |  |  |
| UUAUUUUGUCAAGGAUAUGUAUUAUUGAUUUGAAAACAUGAGGAUCACCCAUGUAUAUGGUGGGAACAGAAGGUGAAUAAGUAA | 248 nM | 235 nM |  |  |
| GAAUGUCGGGUAGGAUAUGACUUGCCACGGAGGUCAGAAGGGCCACGACAUGAGGAUCACCCAUGUACUGUAUUCCUUUUUCAA | 25.3 nM | 98.1 nM |  |  |
| GGCUAGUCAGGAUAUACGAACAUGUCAAAAGACGUGAAGGGACAUGAGGAUCACCCAUGUAGAAGGGACUAGCU | 24.8 nM | 165 nM |  |  |
| AGUAGAUCAGGAUAUACAUAAAUGAUAAUUAUGUACCUUCUACAUGAGGAUCACCCAUGUAGAAGGGAUCUACA | 13.1 nM | 11.9 nM |  |  |
| ACGACAAAAGUCGAACGAUGUAGCAGAAGGACAUGAGGAUCACCCAUGUAAAAUGUAACAGCCAUGUAGGAUAUGCAAAAUCGA | 37.7 nM | 159 nM |  |  |
| GGAUAGGACAGAGGAUAUACGUGCUAGAGAUACUAGCAAAAUUUCUUCACAUGAGGAUCACCCAUGUAGAAGGCUGUCCUAUCG | 4.55 nM | 5.6 nM |  |  |
| UGAUAGGACAGAGGAUAUACGGAUAGGAUCUACUAUCCUCCUUAAAUAACAUGAGGAUCACCCAUGUAGAAGGCUGUCCUAUCU | 17.2 nM | 39 nM |  |  |

| Sequence | apparent Kd [1] | apparent Kd [2] | apparent Kd [3] | apparent Kd [4] |
| --- | --- | --- | --- | --- |
| AAAAGACAUGAGGAUCACCCAUGUUAGGAUAUCGUGCAGAAAAAAAAAAAAAACUGCACGAGAAGGAACAAGGA | 73.5 nM | 88.5 nM |  |  |
| GGAUGAGCAAUAGGAUAUGCUGGGAUUGAAUGGGUAGAAGGAUUUCUAGUGGUAAAGACAUGAGGAUCACCCAUGUCGCGGCCC |  |  | 45.7 nM | 45.2 nM |
| GCCAAGCUAGGAUAUACCCAGGGUUUGUUCUCUAACAACACACAUGAGGAUCACCCAUGUAGAAGGAGCCGGGA | 38.3 nM | 81 nM |  |  |
| ACUACGAUAGCGAUAUGAUCGAGAGAUCAUGUCGCUAUUUUUAGAAGGACAUGAGGAUCACCCAUGUAGGAUAUGGGACGUGGA |  |  | 70.4 nM | 27.1 nM |
| CGAAUACGCGUGAGGAUAUCGUUCGAAUAUUGCGAUGAGAAGGCACAUGAGGAUCACCCAUGUAGGUAUCCUGG | 73.2 nM | 120 nM |  |  |
| CUCACGUUAGUAGGAUAUCCGACAUGAGGAUCACCCAUGUCACUACGCCGAUAGGGAAGGUGUAAGGAGAAGGGCUGAUAAAUA |  |  | 124 nM | 92.9 nM |
| AUCAUGUGAGGAUAUGUGAUCAACCUUCUGUAUAGAUGAUUACAGAAGGCACAUGAGGAUCACCCAUGUAGAUC | 70.9 nM | 79 nM |  |  |
| AAGAAGUGAGGAUAUCGAAGACAGACGAAAAGUCUGUCAAACGAGAAGGCACAUGAGGAUCACCCAUGUAAGAA | 25.9 nM | 35.2 nM |  |  |
| GCACGGAAAGGAUAUGCACGGCUAGCUCGCGUUUUUGUGUGACAUGAGGAUCACCCAUGUAGAAGGUUCAGUGG | 68 nM | 71.8 nM |  |  |
| UUUAUAAAUUAGAAGGCGUGAUAAAAUACAAUAAACAUGAGGAUCACCCAUGUGUACCCAUGUUAUGAGGAUAUAGUCAUAUAU |  |  | 462 nM | 377 nM |
| AGCUACGUUUCGUAGCAGUGUCAUCGAGAAGGCCUCAUUACAUGAGGAUCACCCAUGUGGACAUGGGAGGAUAUCGAUGAUACA |  |  | 487 nM | 212 nM |
| AAAACAUGAGGAUCACCCAUGUAAAGAUCGGUUAAUUGUUGUGAGGAUAUACUAAAUUUUAGGUUGUAGAAGGCACUGGGUACA |  |  | 43.1 nM | 54.9 nM |
| CUGGGAUCAGUAGGAUAUGCCGGACAUGAGGAUCACCCAUGUAAGGCGUGCUUCCCUCACGUGCGGCAGAAGGGCUGCGUCACU | 43.4 nM | 40 nM |  |  |
| AGACGGAGCUGAGGAUAUACAUGAGGAUCACCCAUGUAAGAUCUCCAGGAAACUGGAGAUCAAAAGUAGAAGGCAGCUCCGUCA | 15.1 nM | 23.1 nM |  |  |
| CUCAUGUAAGGAUAUCAGUAGUAAAAAAAUAAAAUUACUACUGAGAAGGUACAUGAGGAUCACCCAUGUAUCUU | 84.8 nM | 72.5 nM |  |  |
| CGCUAAUAGAACGAUUUGUGAAGACAUGAGGAUCACCCAUGUAGAAGGACAACGGAAUAAACGUUGUAGGAUAUACACUUAGCG | 18.1 nM | 24.4 nM |  |  |
| GCGCCAUUGCAAGGAUAUCCUACAGAGGGUGCAGGAGAAGGUGCAUUGGUGAGACUAUAGGACAUGAGGAUCACCCAUGUACCU |  |  | 14.8 nM | 17.9 nM |
| UUGGCGACGUAGAAGGGUGACAUGAGGAUCACCCAUGUGCCGAUAUGUCUCGAGAUAUGUCGGCCACAGGAUAUACGUGCCAUC |  |  | 61.7 nM | 38.5 nM |
| CGUGCGUAUGUGAGGAUAUGCUGGUCCUUGGCUCGGCAGAAGGCACAUGAGGAUCACCCAUGUGGUGUCGUACA | 78.2 nM | 156 nM |  |  |
| CUGCGCUAGGAGAAGGGCUAGAGUGUGAUAUAUUUGCCCGCGAGCACAUGAGGAUCACCCAUGUAGCAGGAUAUCCAAGCCGGU | 6.86 nM | 16.5 nM |  |  |
| GCGUCACAAUUAGAACCAAUACGAACAUGAGGAUCACCCAUGUAGGAUAUGCUAGAAGUUGAGUUGCAGAAGGACAUUUAUCGC | 10.6 nM | 9.8 nM |  |  |
